Test results taken from ChEMBL document CHEMBL4359879, “Synthesis and evaluation of 2-carboxy indole derivatives as potent and selective anti-leukemic agents” (Eur J Med Chem, 2019).
pEC50: −log10 of the molar value. Calls of active or inactive are those of the source. The rule behind the calls is not given here.

Columns and labels:
Assay type in all cases: functional, cell-based
[1] = system: CCRF-CEM; assay: Antiproliferative activity against human CEM cells incubated for 48 hrs by MTT assay
Procedure, shortened: (§1)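 Cells grown in RPMI-1640 with 10% FBS, penicillin/streptomycin, 37 °C, 5% CO2. After 48 h of exposure to a dilution series, MTT was added (0.5 mg/ml final) for 4 h. Formazan was dissolved overnight in acidic SDS (10% SDS, 0.01 mol/L HCl) and absorbance read at 570 and 620 nm. Survival was expressed relative to controls, and EC50 was fitted from dose-response curves.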

[2] = system: RS4-11; assay: Antiproliferative activity against human RS4:11 cells incubated for 48 hrs by MTT assay; conditions: RS4-11, 48 h; procedure, shortened: as §1
[3] = system: HL-60; assay: Induction of differentiation in human HL60 cells assessed as increase in CD11b positive cells at 2 uM incubated for 48 hrs by 7-AAD staining-based flow cytometric analysis
Procedure, shortened: (§2)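 Vitamin D3 at 100 nM and ATRA at 2 μM served as positive controls. Stained with APC anti-CD11b and PE anti-CD14 for 30 min at 4 °C, then 7-AAD.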

[4] = system: HL-60; assay: Induction of differentiation in human HL60 cells assessed as increase in CD14 positive cells at 100 nM incubated for 48 hrs by 7-AAD staining-based flow cytometric analysis; procedure, shortened: as §2

pEC50 [1]	pEC50 [2]	Compound	Activity [3]	Activity [4]
4.28	4.37	COc1ccc2c(-c3ccc(C(F)(F)F)cc3)c(C(=O)N[C@@H](Cc3ccccc3)C(=O)O)[nH]c2c1		
		CC1=C(/C=C/C(C)=C/C=C/C(C)=C/C(=O)O)C(C)(C)CCC1	Active	
4.10	< 4.00	COC(=O)c1[nH]c2cc(OC)ccc2c1C1CCCCC1		
4.78	4.42	COC(=O)c1[nH]c2cc(OC)ccc2c1CC(C)C		
5.00	4.99	COC(=O)c1[nH]c2cc(O)ccc2c1-c1ccc(C(F)(F)F)cc1		
< 4.00	< 4.00	COC(=O)Cc1c(C(=O)OC)[nH]c2cc(OC)ccc12		
< 4.00	< 4.00	COC(=O)c1[nH]c2cc(OC)ccc2c1C		
< 4.00	< 4.00	COC(=O)c1[nH]c2cc(C(F)(F)F)ccc2c1-c1ccc(OC)cc1		
< 4.00	4.09	COC(=O)c1[nH]c2cc(OC)ccc2c1C(C)C		
< 4.00	< 4.00	COC(=O)c1[nH]c2ccccc2c1-c1ccc(C(F)(F)F)cc1		
4.53	4.32	COc1ccc2c(-c3ccc(C(F)(F)F)cc3)c(C(=O)N3CCOCC3)[nH]c2c1		
		C=C1/C(=C\C=C2/CCC[C@]3(C)[C@@H]([C@H](C)CCCC(C)(C)O)CC[C@@H]23)C[C@@H](O)C[C@@H]1O		Active
< 4.00	< 4.00	COC(=O)c1[nH]c2cc(C(F)(F)F)ccc2c1-c1ccc(C(F)(F)F)cc1		
< 4.00	< 4.00	COC(=O)c1[nH]c2ccc(OC)cc2c1-c1ccc(C(F)(F)F)cc1		
6.48	6.70	COC(=O)c1[nH]c2cc(OC)ccc2c1-c1ccc(Br)cc1		
6.41	6.52	COC(=O)c1c(-c2ccc(C(F)(F)F)cc2)c2ccc(OC)cc2n1O		

pEC50 [1]	pEC50 [2]	Compound	Activity [3]	Activity [4]
< 4.00	< 4.00	COC(=O)c1[nH]c2ccccc2c1-c1ccc(F)cc1		
< 4.00	< 4.00	COC(=O)c1[nH]c2ccccc2c1-c1ccc(OC)cc1		
< 4.00	< 4.00	COc1ccc2c(-c3ccc(C(F)(F)F)cc3)c(C(=O)OC(C)(C)C)[nH]c2c1		
5.72	4.98	COC(=O)c1[nH]c2cc(OC)ccc2c1-c1ccccc1OC		
< 4.00	< 4.00	COC(=O)c1c(-c2ccc(C(F)(F)F)cc2)c2ccc(OC)cc2n1C		
6.24	5.42	COC(=O)c1[nH]c2cc(OC)ccc2c1-c1ccc(Cl)c(Cl)c1		
4.70	4.61	COc1ccc2c(-c3ccc(C(F)(F)F)cc3)c(C(=O)O)[nH]c2c1		
< 4.00	< 4.00	COC(=O)c1[nH]c2cc(C(F)(F)F)ccc2c1-c1ccccc1		
< 4.00	< 4.00	CCOC(=O)c1[nH]c2cc(OC)ccc2c1-c1ccc(C(F)(F)F)cc1		
< 4.00	< 4.00	COC(=O)c1c(-c2ccc(C(F)(F)F)cc2)c2ccc(OC)cc2n1Cc1ccccc1		
4.45	4.02	COC(=O)c1[nH]c2ccccc2c1-c1ccccc1		
< 4.00	< 4.00	CCc1c(C(=O)OC)[nH]c2cc(OC)ccc12		
5.06	4.21	COC(=O)c1[nH]c2cc(OC)ccc2c1Cc1ccccc1		
5.00	4.07	COC(=O)c1[nH]c2cc(OC)ccc2c1-c1ccc(F)cc1		
< 4.00	< 4.00	COC(=O)c1[nH]c2cc(OC)ccc2c1C(=O)OC		
